# What was measured:
# Format in all cases: functional
# Enterobacter cloacae = experiment: Antibacterial activity against Enterobacter cloacae 34 after 18 to 24 hrs by agar dilution method
# Outline: (§1)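 MICs were determined by agar dilution on test agar. An overnight tryptosoy broth culture was diluted in the same broth to about 10⁶ cells/mL and spotted with an inoculating device onto agar containing serial twofold dilutions of compound. Plates were incubated at 37 °C for 18–20 h, and the MIC was the lowest concentration with no visible growth.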
# Streptococcus pyogenes = experiment: Antibacterial activity against Streptococcus pyogenes 9889 after 18 to 24 hrs by agar dilution method
# Outline: (§2)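 Agar dilution on test agar holding serial twofold dilutions of compound. Overnight tryptosoy broth cultures were diluted in the same broth to about 10⁶ cells/mL and spotted with an inoculating device. Plates were incubated at 37 °C for 18–20 h.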
# Streptococcus agalactiae = experiment: Antibacterial activity against Streptococcus agalactiae 32 after 18 to 24 hrs by agar dilution method; outline: as §1
# Pseudomonas aeruginosa = experiment: Antibacterial activity against Pseudomonas aeruginosa 5455 after 18 to 24 hrs by agar dilution method; outline: as §1
# Klebsiella pneumoniae = experiment: Antibacterial activity against Klebsiella pneumoniae 523 after 18 to 24 hrs by agar dilution method; outline: as §1
# Streptococcus pneumoniae = experiment: Antibacterial activity against Streptococcus pneumoniae 0025 after 18 to 24 hrs by agar dilution method; outline: as §1
# Serratia marcescens = experiment: Antibacterial activity against Serratia marcescens 3349 after 18 to 24 hrs by agar dilution method; outline: as §1
# Haemophilus influenzae = experiment: Antibacterial activity against Haemophilus influenzae 1210 after 18 to 24 hrs by agar dilution method; outline: as §1
# Staphylococcus = experiment: Antibacterial activity against coagulase negative Staphylococcus after 18 to 24 hrs by agar dilution method; outline: as §2
# Enterococcus faecalis = experiment: Antibacterial activity against Enterococcus faecalis 2347 after 18 to 24 hrs by agar dilution method; outline: as §1
# Staphylococcus aureus = experiment: Antibacterial activity against Staphylococcus aureus 1218 after 18 to 24 hrs by agar dilution method; outline: as §1
# Acinetobacter baumannii = experiment: Antibacterial activity against Acinetobacter baumannii 2289 after 18 to 24 hrs by agar dilution method; outline: as §1
# Citrobacter freundii = experiment: Antibacterial activity against Citrobacter freundii 323 after 18 to 24 hrs by agar dilution method; outline: as §1
# Escherichia coli = experiment: Antibacterial activity against Escherichia coli 04 after 18 to 24 hrs by agar dilution method; outline: as §1
SMILES,MIC (Enterobacter cloacae) [µg/mL],MIC (Streptococcus pyogenes) [µg/mL],MIC (Streptococcus agalactiae) [µg/mL],MIC (Pseudomonas aeruginosa) [µg/mL],MIC (Klebsiella pneumoniae) [µg/mL],MIC (Streptococcus pneumoniae) [µg/mL],MIC (Serratia marcescens) [µg/mL],MIC (Haemophilus influenzae) [µg/mL],MIC (Staphylococcus) [µg/mL],MIC (Enterococcus faecalis) [µg/mL],MIC (Staphylococcus aureus) [µg/mL],MIC (Acinetobacter baumannii) [µg/mL],MIC (Citrobacter freundii) [µg/mL],MIC (Escherichia coli) [µg/mL]
CCN1CCN(C[C@@H]2C[C@H](SC3=C(C(=O)O)N4C(=O)C([C@@H](C)O)C4[C@H]3C)CN2)S1(=O)=O (some centres not stated),0.098,0.02,0.04,12.5,0.198,0.04,0.098,12.5,0.198,6.25,25,25,0.098,0.098
CC1CN(C[C@@H]2C[C@H](SC3=C(C(=O)O)N4C(=O)C([C@@H](C)O)C4[C@H]3C)CN2)S(=O)(=O)N1 (some centres not stated),0.195,0.04,0.04,25,0.198,0.04,0.195,12.5,0.391,25,25,25,0.198,0.198
C[C@@H](O)C1C(=O)N2C(C(=O)O)=C(S[C@@H]3CN[C@H](CN4CCNS4(=O)=O)C3)[C@H](C)C12 (some centres not stated),0.049,0.01,0.02,0.781,0.049,0.02,0.049,6.25,0.098,6.25,3.12,12.5,0.049,0.049
C[C@@H](O)C1C(=O)N2C(C(=O)O)=C(S[C@@H]3CN[C@H](CN4CCOS4(=O)=O)C3)[C@H](C)C12 (some centres not stated),0.098,0.02,0.02,12.5,0.098,0.013,0.198,6.25,0.098,6.25,3.12,12.5,0.195,0.049
C[C@@H](O)C1C(=O)N2C(C(=O)O)=C(S[C@@H]3CN[C@H](CN4CCCNS4(=O)=O)C3)[C@H](C)C12 (some centres not stated),0.049,0.01,0.01,1.56,0.049,0.02,0.198,6.25,0.098,6.25,6.25,6.25,0.049,0.049
C[C@@H](O)C1C(=O)N2C(C(=O)O)=C(S[C@@H]3CN[C@H](CN4CCN(Cc5ccccc5)S4(=O)=O)C3)[C@H](C)C12 (some centres not stated),0.781,0.02,0.02,100,0.781,0.025,6.25,12.5,0.098,3.12,3.12,50,0.781,0.195
C[C@@H](O)C1C(=O)N2C(C(=O)O)=C(S[C@@H]3CN[C@H](CN4CCN(C)S4(=O)=O)C3)[C@H](C)C12 (some centres not stated),0.049,0.02,0.02,3.12,0.098,0.02,0.098,6.25,0.098,6.25,12.5,12.5,0.049,0.049
C[C@@H](O)C1C(=O)N2C(C(=O)O)=C(S[C@@H]3CN[C@H](CN4CC(C)(C)NS4(=O)=O)C3)[C@H](C)C12 (some centres not stated),0.098,0.01,0.02,3.12,0.049,0.02,0.049,6.25,0.098,6.25,3.12,12.5,0.049,0.049

# — ChEMBL document CHEMBL1147968, “Novel lbeta-methylcarbapenems having cyclic sulfonamide moieties: synthesis and evaluation of in vitro antibacterial activity” (2007)
